Series [1] relates to Staphylococcus aureus. The series can be described thus: Inhibition of pigmentation in wild type Staphylococcus aureus Newman after 48 hrs by spectrophotometric method. In kind it is functional, organism-based. The procedure, abridged: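 S. aureus Newman was grown in TSB 48 h at 37 °C with a concentration series of compound in DMSO, in duplicate. Controls were a DMSO vehicle and a nonpigmented CrtN mutant. Cells were washed twice in 0.01 M PBS and pigment extracted in methanol. A450 was measured and IC50 derived by curve fitting.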

A further series relates to HepG2. Put plainly: Cytotoxicity against human HepG2 cells assessed as reduction in cell viability after 72 hrs by CCK-8 assay. Format: functional. The settings on record: HepG2, 72 h. The procedure, abridged:
(§1)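 HepG2 or HEK-293T cells were seeded at 5000 per well and grown 24 h at 37 °C, 5% CO₂. Cells were then exposed to compound for 72 h; compound came from DMSO, diluted in medium to final DMSO <0.4%, with a DMSO-matched vehicle control. Viability was read by 10% CCK-8 for 1 h, absorbance 450 nm, in triplicate.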

The next series deals with HEK-293T. Put plainly: Cytotoxicity against HEK293T cells assessed as reduction in cell viability after 72 hrs by CCK-8 assay. In kind it is functional. The settings on record: Homo sapiens. The procedure, abridged: as §1
Series [2] in a line: Solubility of the compound in water by UV analysis. Format: physicochemical.
In series [3] the test system is Staphylococcus aureus. The series can be described thus: Antibacterial activity against methicillin/linezolid-resistant Staphylococcus aureus NRS271 infected in BALB/c mouse assessed as decrease in bacterial survival in mouse liver at 0.4 mg, ip bid administered 4.5 days measured after 90 hrs. In kind it is functional, organism-based. The essentials: (§2)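 6–8-week-old female BALB/c mice (SPF) dosed intraperitoneally twice daily over 4.5 d at 0.1 or 0.4 mg/bid. Pre-treatment started before infection; post-treatment started 6 h after infection. Vancomycin and linezolid controls given as pre-treatment at 0.4 mg/bid. Retro-orbital inoculation: Mu50 1.1 × 10⁹ CFU, NRS271 1.8 × 10⁸ CFU. Kidneys and livers homogenised in PBS/0.01% Triton X-100 and plated on TSA for CFU.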

Series [4] concerns Staphylococcus aureus. Put plainly: Antibacterial activity against vancomycin-intermediate methicillin-resistant Staphylococcus aureus Mu50 infected in BALB/c mouse assessed as decrease in bacterial survival in mouse liver at 0.4 mg, ip bid administered 4.5 days measured after 90 hrs. Format: functional, organism-based. The procedure, abridged: as §2
Series [5] deals with Staphylococcus aureus. Put plainly: Antibacterial activity against wild type Staphylococcus aureus Newman infected in BALB/c mouse assessed as decrease in bacterial load in mouse liver at 0.4 mg, ip bid administered 4.5 days measured after 90 hrs relative to control. In kind it is functional.
Series [6] relates to Staphylococcus aureus. The series can be described thus: Antibacterial activity against wild type Staphylococcus aureus Newman assessed as bacterial survival at 1 uM after 24 hrs by H2O2 killing assay (reference value: 26.67%). Format: functional.

pIC50: −log10 of the molar value. Calls of active or inactive are those of the source. The calls are words filed in the database; no cut-off is given here.

For `CC(C)N(C/C=C/c1ccc(C(F)(F)F)cc1F)Cc1ccc2c(c1)OCO2`, the pIC50 in the series on Staphylococcus aureus [1] was < 6.00.
Regarding `CN(C/C=C/c1ccc(Br)cc1)Cc1ccc2c(c1)OCO2.Cl`, the CC50 was 104 µM with HepG2 and 68.3 µM with HEK-293T. This compound also gave a negative-log IC50 (pIC50) with Staphylococcus aureus [1] of 8.34. The compound further returned a solubility in series [2] of 17.5 mg/mL.
In turn, `COc1ccc(/C=C/CN(C)Cc2ccc3c(c2)OCO3)cc1F` gave a pIC50 in the series on Staphylococcus aureus [1] of 6.95.
As for `CN(C/C=C/c1cccc(F)c1)Cc1ccc2c(c1)OCO2`, the pIC50 in the series with Staphylococcus aureus [1] was 6.38.
Same read-out and setting: the same measure for `C/C(=C\c1ccc(C(F)(F)F)cc1F)CN(C)Cc1ccc2c(c1)OCO2`: < 6.00.
The same measure, in the same setting: with `CN(Cc1ccc2c(c1)OCO2)C[C@@H]1C[C@H]1c1ccc(C(F)(F)F)cc1F` the figure was < 6.00.
Regarding `Fc1cc(C(F)(F)F)ccc1/C=C/CNCc1ccc2c(c1)OCO2`, in the series on Staphylococcus aureus [1], the pIC50 is < 6.00.
Same read-out and setting: with `CN(C/C=C/c1ccccc1Cl)Cc1ccc2c(c1)OCO2` the figure was < 6.00.
For `CN(C/C=C/c1ccc2ccccc2c1)Cc1ccc2c(c1)OCO2.Cl`, the results for the CC50 with HepG2 and in the series on HEK-293T were 60.5 µM and 48.3 µM, respectively. Besides, the negative logarithm of the IC50 (pIC50) in the series on Staphylococcus aureus [1] was 8.40. The compound also yielded a solubility in series [2] of 4.56 mg/mL.
As for `CN(C/C=C/c1ccccc1)Cc1ccc2c(c1)OCO2`, the pIC50 in the series with Staphylococcus aureus [1] was < 6.00.
As to `CC(=O)NC[C@H]1CN(c2ccc(N3CCOCC3)c(F)c2)C(=O)O1` [LINEZOLID], the outcome in the series on Staphylococcus aureus [3] and in the series on Staphylococcus aureus [4] was Active. Further, the Activity in the series with Staphylococcus aureus [5] stood at 1.41 deltalog10CFU.
Take `CCOc1ccc(/C=C/CN(C)Cc2ccc3c(c2)OCO3)cc1.Cl`: the CC50 with HepG2 is 82.6 µM; in the series on HEK-293T, 122 µM. Further, in the series on Staphylococcus aureus [1], the pIC50 was 8.38. This compound had a solubility in series [2] of 24.2 mg/mL.
With `CN(C/C=C/c1ccc(F)cc1)Cc1ccc2c(c1)OCO2`, the pIC50 with Staphylococcus aureus [1] was 7.23.
Same read-out and setting: the same measure for `CN(C/C=C/c1ccc([N+](=O)[O-])cc1)Cc1ccc2c(c1)OCO2`: 7.08.
With `CN(C/C=C/c1ccc(Cl)cc1)Cc1ccc2c(c1)OCO2.Cl`, the cytotoxic concentration (CC50) in the series on HepG2 was found to be 141 µM; in the series with HEK-293T, 83.8 µM. This compound also had a pIC50 in the series with Staphylococcus aureus [1] of 8.38. This compound registered a solubility in series [2] of 18.7 mg/mL.
In turn, `CN(C/C=C/c1ccc(C(C)(C)C)cc1)Cc1ccc2c(c1)OCO2` gave a negative-log IC50 (pIC50) in the series on Staphylococcus aureus [1] of 8.28.
Same read-out and setting: the same measure for `CN(C/C=C/c1cccs1)Cc1ccc2c(c1)OCO2`: < 6.00; for `CN(C/C=C/c1cccc(Cl)c1)Cc1ccc2c(c1)OCO2`: 6.24; for `COc1ccccc1/C=C/CN(C)Cc1ccc2c(c1)OCO2`: < 6.00.
Still for that read-out and setting: with `CN(C/C=C/c1ccccc1C(F)(F)F)Cc1ccc2c(c1)OCO2` the figure was 7.54.
With `COc1ccc(/C=C/CN(C)Cc2ccc3c(c2)OCO3)c(F)c1.Cl`, the CC50 came out at 120 µM with HepG2 and 76.8 µM in the series on HEK-293T. Moreover, the negative logarithm of the IC50 (pIC50) in the series on Staphylococcus aureus [1] was 8.42. The same compound displayed a solubility in series [2] of 19.2 mg/mL.
In the case of `C[C@@H]1[C@H](O)[C@@H](C)/C=C/C=C/C=C/C=C/C=C/C=C/C=C/[C@H](O[C@@H]2O[C@H](C)[C@@H](O)[C@H](N)[C@@H]2O)C[C@@H]2O[C@](O)(C[C@@H](O)C[C@@H](O)[C@H](O)CC[C@@H](O)C[C@@H](O)CC(=O)O[C@H]1C)C[C@H](O)[C@H]2C(=O)O` [AMPHOTERICIN B], the CC50 stood at 28.6 µM in the series with HepG2 and 36.5 µM with HEK-293T.
With `CN(C/C=C/c1ccco1)Cc1ccc2c(c1)OCO2`, the pIC50 in the series on Staphylococcus aureus [1] is < 6.00.
For `COc1cccc(/C=C/CN(C)Cc2ccc3c(c2)OCO3)c1`, the pIC50 with Staphylococcus aureus [1] is < 6.00.
On the same count and under the same terms, the same measure for `CN(C/C=C/C1CCCC1)Cc1ccc2c(c1)OCO2`: < 6.00; for `CN(C/C=C/c1cccc2ccccc12)Cc1ccc2c(c1)OCO2`: < 6.00.
The same measure, in the same setting: with `COC(=O)c1ccc(/C=C/CN(C)Cc2ccc3c(c2)OCO3)cc1` the figure was 8.10.
On to `COc1ccc(/C=C/CN(C)Cc2ccc3c(c2)OCO3)cc1`, for which the pIC50 in the series with Staphylococcus aureus [1] is 8.04.
Consider `CN(C/C=C/c1ccc(-c2ccccc2)cc1)Cc1ccc2c(c1)OCO2.Cl`, for which the CC50 worked out at 53.6 µM in the series on HepG2 and 59.1 µM with HEK-293T. The same compound showed a negative logarithm of the IC50 (pIC50) with Staphylococcus aureus [1] of 8.41. The solubility in series [2] stood at 5.02 mg/mL.
`Cc1ccccc1/C=C/CN(C)Cc1ccc2c(c1)OCO2`: the pIC50 in the series on Staphylococcus aureus [1] was < 6.00.
Still for that read-out and setting: the same measure for `Cc1ccc(/C=C/CN(C)Cc2ccc3c(c2)OCO3)cc1`: 7.80.
With `CN(C/C=C/c1ccc(C(F)F)cc1)Cc1ccc2c(c1)OCO2.Cl`, the cytotoxic concentration (CC50) with HepG2 was 138 µM; in the series on HEK-293T, 68 µM. The pIC50 in the series with Staphylococcus aureus [1] was 8.39. Moreover, the solubility in series [2] amounted to 9.03 mg/mL.
Taken in the same sequence, the figures for `CN(C/C=C/c1ccc(C(F)(F)F)cc1)Cc1ccc2c(c1)OCO2.Cl` were 69.2 µM, 133 µM, 8.46 and 13.5 mg/mL.
As to `CC(=O)N[C@@H](CS)C(=O)O` [ACETYLCYSTEINE], the survival at 1 µM in the series with Staphylococcus aureus [6] was 57.3%.
Regarding `CN(C/C=C/c1ccc(C(F)(F)F)c(F)c1)Cc1ccc2c(c1)OCO2`, the pIC50 with Staphylococcus aureus [1] was 7.24.
As for `C/C=C/CN(C)Cc1ccc2c(c1)OCO2`, the pIC50 in the series with Staphylococcus aureus [1] was < 6.00.
Still for that read-out and setting: with `Cc1cccc(/C=C/CN(C)Cc2ccc3c(c2)OCO3)c1` the figure was 6.43.
Still for that read-out and setting: with `CN(C/C=C/c1ccc(Cl)cc1Cl)Cc1ccc2c(c1)OCO2` the figure was 7.75.
Same read-out and setting: the same measure for `CN(CCCc1ccc(C(F)(F)F)cc1F)Cc1ccc2c(c1)OCO2`: < 6.00; for `CN(C/C=C/C1CCCCC1)Cc1ccc2c(c1)OCO2`: < 6.00.
Regarding `CN(C/C=C/c1cccc(C(F)(F)F)c1)Cc1ccc2c(c1)OCO2`, the pIC50 in the series with Staphylococcus aureus [1] was 6.28.
For `CN(C/C=C/c1ccccc1F)Cc1ccc2c(c1)OCO2`, the negative-log IC50 (pIC50) in the series with Staphylococcus aureus [1] was 6.92. This pIC50 lies 0.64 log units higher than the previous one.
Compound `CN(C/C=C/c1ccc(C#N)cc1)Cc1ccc2c(c1)OCO2` showed a pIC50 in the series with Staphylococcus aureus [1] of 7.90.
Same read-out and setting: the same measure for `CCN(C/C=C/c1ccc(C(F)(F)F)cc1F)Cc1ccc2c(c1)OCO2`: < 6.00.
Take `CN[C@H](CC(C)C)C(=O)N[C@H]1C(=O)N[C@@H](CC(N)=O)C(=O)N[C@H]2C(=O)N[C@H]3C(=O)N[C@H](C(=O)N[C@H](C(=O)O)c4cc(O)cc(O)c4-c4cc3ccc4O)[C@H](O)c3ccc(c(Cl)c3)Oc3cc2cc(c3O[C@@H]2O[C@H](CO)[C@@H](O)[C@H](O)[C@H]2O[C@H]2C[C@](C)(N)[C@H](O)[C@H](C)O2)Oc2ccc(cc2Cl)[C@H]1O` [VANCOMYCIN]: the Activity in the series on Staphylococcus aureus [5] is 2.13 deltalog10CFU.
`CN(CC#Cc1ccc(C(F)(F)F)cc1F)Cc1ccc2c(c1)OCO2` gave a pIC50 in the series with Staphylococcus aureus [1] of 7.75.

Values taken from ChEMBL document CHEMBL4145474, “Discovery of novel piperonyl derivatives as diapophytoene desaturase inhibitors for the treatment of methicillin-, vancomycin- and linezolid-resistant Staphylococcus aureus infections” (Eur J Med Chem, 2018).
